Each structure is given as a SMILES string. Active and inactive are the calls of the source. No cut-off for these calls is given here.

Among the data in ChEMBL document CHEMBL5712072, “Epigenetic targeting of Hedgehog pathway transcriptional output through BET bromodomain inhibition” (Nat Med, 2014) are Activity and inhibition values, retold here.

For test [1], the system named is Medulloblastoma cell. Kind of test: Induction of apoptosis in mouse wildtype SMO expressing medulloblastoma cells assessed as necrotic cells by annexin-V/PI staining based flow cytometric analysis (reference value: 22%). (In general: Flow cytometry measures light scatter and fluorescence of single cells or particles in a stream.)
Test [2] deals with Medulloblastoma cell. Briefly: Induction of apoptosis in mouse wildtype SMO expressing medulloblastoma cells assessed as late apoptotic cells by annexin-V/PI staining based flow cytometric analysis (reference value: 2.5%).
In test [3] the target is Bromodomain-containing protein 4 (Mus musculus) (UniProt Q9ESU6). Briefly: Inhibition of BRD4 in mouse Hh-Light2 cells assessed as inhibition in Gli1 protein level by immunoblot analysis.
The target is the same in test [4]. Briefly: Inhibition of BRD4 in mouse Hh-Light2 cells assessed as Gli1 mRNA level by qRT-PCR analysis. A general note: Quantitative PCR measures a nucleic acid by following its amplification.
Test [5] has as its system Medulloblastoma cell. Briefly: Antitumor activity in […] medulloblastoma expressing wildtype SMO […] in NSG mouse assessed as reduction in tumor growth at 100 mg/kg/day, po. Format: functional, organism-based. The method in brief: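 Flank allografts: 2x10e6 SmoWT-MB cells per flank (both flanks) in 4-6 week NSG mice; randomized after engraftment to vehicle, GDC-0449 100 mg/kg PO qd or JQ1 50 mg/kg IP qd, dosed until euthanasia required; caliper tumor measurement; group means ± S.E.M.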
(Xenograft models place foreign cells or tissue in a host animal.)

The subject of test [6] is Medulloblastoma cell. Briefly: Induction of apoptosis in human wildtype SMO expressing medulloblastoma cells assessed as early apoptotic cells by annexin-V/PI staining based flow cytometric analysis (reference value: 0.59%). It is filed as functional.
The test system of test [7] is MEF. Briefly: Downregulation of Gli1 protein expression in Sufu-/- MEF cells by immunoblot analysis. Format: functional, cell-based. The note with it: Mus musculus. An outline of the steps: (§1)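 Sufu−/− MEFs exposed to DMSO or 1 uM of JQ1, GDC-0449, LDE225 or SANT-1; RIPA lysis 30min on ice, cleared 13000rpm 15min 4°C; SDS-PAGE immunoblot with anti-GLI1, β-tubulin as loading control.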

In test [8] the test system is Medulloblastoma cell. Briefly: Antiproliferative activity against in […] medulloblastoma cells expressing SmoWT-MB cells from mouse assessed as cell proliferation by EdU analysis. It is filed as functional, cell-based. The method in brief: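 SmoWT-MB cells given 0.1uM GDC-0449 or LDE225 (or JQ1 1 uM); 10uM EdU added for final 6-8hrs; EdU+ cells detected by Click-iT flow cytometry or imaging, DAPI counterstain; proliferation index = EdU+/DAPI+ cells; group means ± SD.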

Test [9] relates to Medulloblastoma cell. Briefly: Induction of apoptosis in human wildtype SMO expressing medulloblastoma cells assessed as viable cells by annexin-V/PI staining based flow cytometric analysis (reference value: 74.9%). It is filed as functional.
Test [10] has as its system MEF. Kind of test: Downregulation of Gli transcription in Sufu-/- MEF cells by immunoblot analysis. It is filed as functional, cell-based. The note with it: Mus musculus. The method in brief:
as §1

Test [11] relates to Medulloblastoma cell. Kind of test: Antitumor activity in […] medulloblastoma cells expressing SmoD477G mutant […] in NSG mouse assessed as reduction in tumor growth at 100 mg/kg/day, po. It is filed as functional, organism-based.
The target in test [12] is Zinc finger protein GLI2 (Homo sapiens) (UniProt P10070). Kind of test: Inhibition of human GLI2 expressed in Hh-Light2 cells assessed as reduction in Gli1 mRNA expression level by qRT-PCR analysis. Format: cell-based. The method in brief:
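Hh-Light2 cells transiently transfected (Turbofect) with full-length murine HA-Gli2-FL or N-terminally truncated human Myc-GLI2-DN; drugs (1 uM JQ1, GDC-0449, LDE225 or SANT-1) added 24hr post-transfection; Gli1 mRNA by SYBR Green qRT-PCR; mean of triplicates ± SD.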

Zinc finger protein GLI2 (Homo sapiens), sequence (P10070 whole entry, the tested form may be a part): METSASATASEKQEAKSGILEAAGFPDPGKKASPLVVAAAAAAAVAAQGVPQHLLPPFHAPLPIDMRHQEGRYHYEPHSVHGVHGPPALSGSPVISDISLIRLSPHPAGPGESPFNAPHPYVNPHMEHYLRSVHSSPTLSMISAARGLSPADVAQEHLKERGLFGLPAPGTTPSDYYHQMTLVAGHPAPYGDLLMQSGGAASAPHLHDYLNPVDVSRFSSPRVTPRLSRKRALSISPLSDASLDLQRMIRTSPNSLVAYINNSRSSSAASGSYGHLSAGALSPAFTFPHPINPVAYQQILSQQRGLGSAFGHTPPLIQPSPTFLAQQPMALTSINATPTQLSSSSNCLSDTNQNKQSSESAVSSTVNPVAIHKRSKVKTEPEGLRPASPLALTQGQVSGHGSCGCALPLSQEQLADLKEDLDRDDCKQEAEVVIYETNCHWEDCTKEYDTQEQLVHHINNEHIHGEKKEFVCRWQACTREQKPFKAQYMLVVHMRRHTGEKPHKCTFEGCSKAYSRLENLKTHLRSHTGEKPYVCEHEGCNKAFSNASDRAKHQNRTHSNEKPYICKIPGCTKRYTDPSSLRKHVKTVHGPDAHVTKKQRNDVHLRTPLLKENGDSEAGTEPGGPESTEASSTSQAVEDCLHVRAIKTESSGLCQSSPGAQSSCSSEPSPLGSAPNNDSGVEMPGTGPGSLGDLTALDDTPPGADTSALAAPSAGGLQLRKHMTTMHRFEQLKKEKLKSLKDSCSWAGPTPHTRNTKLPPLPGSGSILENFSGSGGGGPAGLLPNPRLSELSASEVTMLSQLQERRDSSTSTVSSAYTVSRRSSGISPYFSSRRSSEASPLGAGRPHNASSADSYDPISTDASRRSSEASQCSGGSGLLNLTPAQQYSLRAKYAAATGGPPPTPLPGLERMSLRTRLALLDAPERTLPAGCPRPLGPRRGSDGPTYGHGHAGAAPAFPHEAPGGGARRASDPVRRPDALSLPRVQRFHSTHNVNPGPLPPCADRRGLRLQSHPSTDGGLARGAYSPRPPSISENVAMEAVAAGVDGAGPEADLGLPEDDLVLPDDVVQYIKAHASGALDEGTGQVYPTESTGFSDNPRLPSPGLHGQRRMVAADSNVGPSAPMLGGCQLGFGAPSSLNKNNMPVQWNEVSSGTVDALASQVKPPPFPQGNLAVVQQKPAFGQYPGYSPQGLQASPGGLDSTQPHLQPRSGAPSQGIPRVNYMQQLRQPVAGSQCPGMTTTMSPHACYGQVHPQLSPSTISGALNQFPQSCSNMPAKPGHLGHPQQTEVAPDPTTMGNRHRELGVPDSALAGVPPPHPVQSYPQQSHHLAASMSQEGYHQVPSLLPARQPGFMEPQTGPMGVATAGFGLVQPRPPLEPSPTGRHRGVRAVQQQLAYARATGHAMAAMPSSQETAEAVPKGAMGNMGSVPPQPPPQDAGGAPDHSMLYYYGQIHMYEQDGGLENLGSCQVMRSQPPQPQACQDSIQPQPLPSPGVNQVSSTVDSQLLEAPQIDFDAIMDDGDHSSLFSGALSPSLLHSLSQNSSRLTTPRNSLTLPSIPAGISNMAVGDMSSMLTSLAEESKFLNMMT

On to `CS(=O)(=O)c1ccc(C(=O)Nc2ccc(Cl)c(-c3ccccn3)c2)c(Cl)c1` [VISMODEGIB], for which the Activity is 51.2% with Medulloblastoma cell [1], 6.98% in the test with Medulloblastoma cell [2], 1.01% in the test on Medulloblastoma cell [6] and 40.8% in the test on Medulloblastoma cell [9]. In addition, the inhibition result in [3] and in test [4] was “Active” throughout. The result in the test with Medulloblastoma cell [5] and in the test on Medulloblastoma cell [8] was Active. In addition, the result in the test on MEF [7], in the test with MEF [10] and with Medulloblastoma cell [11] was inactive. The inhibition result in test [12] was “inactive”.

Take `Cc1nn(-c2ccccc2)c(C)c1/C=N/N1CCN(Cc2ccccc2)CC1`: the inhibition result in [3] and in test [4] was “Active” throughout. For the same compound, the result in the test with MEF [7] and in the test with MEF [10] was inactive. Moreover, the inhibition entry in test [12] was “inactive”.
